From PubChem BioAssay
CHO parental Ca – ATP-evoked calcium signal inhibitors, parental CHO, primary screen, counter-screen for OX1R antagonist project, cell-based, fluorescence, Fluo-8 calcium dye; inhibition, % at 5.6 µM; parental CHO-K1, ATP-induced calcium, Fluo-8 fluorescence; 0.63% of 330,000 active;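 active = inhibition above that plate's mean sample inhibition plus 3 SD, cut at about 26% in these data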;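 note: 0% = ATP-challenged DMSO wells and 100% = DMSO wells without ATP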
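Test system: parental CHO cells; detection: calcium-sensitive Fluo-8 fluorescence; evaluation: percent inhibition of calcium signal; also added: ATP as calcium-mobilizing challenge; repeats: one well per compound; control set: ATP-challenged DMSO wells low, unchallenged DMSO wells high; compound: single nominal dose of 5.6 µM per compound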
OX1R antag-1 – OX1R (HCRTR1) antagonists, primary screen, fluorescence, CHO/OX1R cells, Fluo-8 calcium, orexin A. Orexin/Hypocretin receptor type 1 (Homo sapiens), O43613. Fluo-8 calcium fluorescence. inhibition, % at 5 µM. 0.43% of 330,000 active;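 active = inhibition above its plate's threshold, mean inhibition of all tested compounds on the plate plus 3 SD, cut at about 37% in these data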;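 note: 0% = orexin A challenge wells and 100% = SB-334867-A antagonist wells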
Target sequence (O43613 whole entry, looked up): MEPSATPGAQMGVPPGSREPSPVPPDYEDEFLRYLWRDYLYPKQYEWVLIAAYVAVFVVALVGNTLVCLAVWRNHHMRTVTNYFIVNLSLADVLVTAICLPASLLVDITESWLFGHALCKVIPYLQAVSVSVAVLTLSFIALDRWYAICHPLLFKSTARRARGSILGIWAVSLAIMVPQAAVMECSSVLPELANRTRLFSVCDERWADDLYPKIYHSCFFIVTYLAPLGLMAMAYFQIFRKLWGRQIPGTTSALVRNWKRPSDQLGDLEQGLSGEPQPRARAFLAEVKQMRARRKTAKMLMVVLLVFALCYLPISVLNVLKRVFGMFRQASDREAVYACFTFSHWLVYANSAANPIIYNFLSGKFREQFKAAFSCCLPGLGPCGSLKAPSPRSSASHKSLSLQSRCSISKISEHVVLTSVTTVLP
OX1R antag-2 – antagonists of human orexin 1 receptor (OX1R) | Orexin/Hypocretin receptor type 1 (Homo sapiens), O43613 | OX1R-expressing cells, FRET antagonist read-out | inhibition, % at 6.6 µM | 1.8% of 330,000 active; in the data active = inhibition mostly above about 38%, no sharp cut-off; inactive = mostly below about 40%;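 note: 0% = agonist challenge alone and 100% = reference antagonist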
CHO-K1 Ca antag – M1 antagonist counterscreen hit in parental CHO-K1 cells; ATP-induced calcium, Fluo-8 fluorescence; inhibition, % at 3 µM; 0.6% of 360,000 active;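 active = inhibition above a per-plate cutoff, the plate's mean sample inhibition plus 3 SD, cut at about 24% in these data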;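 note: 0% = DMSO plus EC80 ATP and 100% = DMSO alone without ATP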
CHO-K1 Ca ag – counter-screen for M1 agonists: effect in parental CHO-K1 cells | activation, % at 3 µM | 0.48% of 360,000 active | Fluo-8 calcium fluorescence; scaled to maximal ATP response, vehicle zero; in the data active = activation above about 15%;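 note: untransfected CHO-K1 host cells lacking M1 receptor as counterscreen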
M1 PAM parental – nonselective calcium activators in parental CHO-K1 cells, primary screen, counter-screen for M1 PAM project, cell-based, Fluo-8 calcium fluorescence, full deck, 1536-well; ATP EC20; 0% at ATP EC20, 100% at ATP max; activation, % at 3 µM; AID 602247, 2012; 0.02% of 360,000 active;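 active = activation above the run cutoff, the mean activation of all test compounds plus 3 SD, cut at about 40% in these data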;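 note: peak over basal fluorescence ratio in a 140 s read after ATP addition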
OX1R HTRF conf – OX1R (HCRTR1) antagonists, confirmation, cell-based, HTRF. inhibition, % at 6.6 µM. OX1R-expressing cells, HTRF antagonist assay. 49% of 1,800 active. shares compounds with OX1R antag-2. AID 492964, 2010; in the data active = inhibition above about 55%;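 note: CHO cells expressing OX1R stimulated with orexin A at about EC80; 0% = agonist challenge alone and 100% = reference antagonist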
CHO-K1 HTRF cnt – signal inhibition in parental CHO-K1 cells, counter-screen for OX1R antagonist project, cell-based, HTRF; inhibition, % at 6.6 µM; AID 493232, 2011; shares compounds with OX1R antag-2; HTRF counterscreen; 48% of 1,800 active; in the data active = inhibition above about 17%;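 note: 0% = agonist challenge with vehicle and 100% = vehicle alone without agonist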
Starred values were filed as active, the others as inactive. In the library only some 2.9% were active in any assay of this set; here they are far more common.

O=C(O)CCCN1C(=O)c2ccc(C(=O)c3cccc([N+](=O)[O-])c3)cc2C1=O was read as CHO parental Ca -4, OX1R antag-1 -5, OX1R antag-2 86*, CHO-K1 Ca antag 14, CHO-K1 Ca ag 0, M1 PAM parental -14, OX1R HTRF conf 40 and CHO-K1 HTRF cnt 52*.
Screening Cc1cc(C)c2[nH]c3nc(SCC(=O)O)nnc3c2c1 returned CHO parental Ca -9, OX1R antag-1 1, OX1R antag-2 104*, CHO-K1 Ca antag -11, CHO-K1 Ca ag 0, M1 PAM parental 16, OX1R HTRF conf 26 and CHO-K1 HTRF cnt 14.
Screening O=C(O)CNc1ncccc1[N+](=O)[O-] returned CHO parental Ca -12, OX1R antag-1 -3, OX1R antag-2 active, CHO-K1 Ca antag 12, CHO-K1 Ca ag 0, M1 PAM parental -13, OX1R HTRF conf 32 and CHO-K1 HTRF cnt 46*.
COCC(=O)Nc1c(C(=O)Nc2ccc3c(c2)OCO3)oc2ccccc12 was read as CHO parental Ca -15, OX1R antag-1 -16, OX1R antag-2 4, CHO-K1 Ca antag -3, CHO-K1 Ca ag 1 and M1 PAM parental -6.
For CC(C)(C)c1cc(NC(=O)C2(C)CCN2C(=O)C2(c3ccccc3)CCCC2)no1 (stereo not drawn) the results were CHO-K1 Ca antag -15, CHO-K1 Ca ag 0 and M1 PAM parental 20.
`O=C(CCNS(=O)(=O)c1cccc2nsnc12)NC1CCN(Cc2ccccc2)CC1` gave CHO parental Ca -24, OX1R antag-1 -26, OX1R antag-2 78*, CHO-K1 Ca antag -2, CHO-K1 Ca ag 0, M1 PAM parental 2, OX1R HTRF conf 36 and CHO-K1 HTRF cnt 53*.
COc1ccc(CNC(=O)[C@H](C)N2C(=O)N3CCc4c([nH]c5ccc(OC)cc45)[C@@]3(C)C2=O)cc1 was read as CHO parental Ca -19, OX1R antag-1 -32, OX1R antag-2 16, CHO-K1 Ca antag -2, CHO-K1 Ca ag 2 and M1 PAM parental 9.
`Cn1c(=O)n(C)c2cc(/C=C3/SC(=O)N(CC(=O)N4CCOCC4)C3=O)ccc21` gave CHO parental Ca -4, OX1R antag-1 -6, OX1R antag-2 83*, CHO-K1 Ca antag -9, CHO-K1 Ca ag 0, M1 PAM parental 19, OX1R HTRF conf 53 and CHO-K1 HTRF cnt 54*.
For O=C(CSc1ccc(-c2ccccc2)nn1)c1ccccc1 the results were CHO parental Ca -21, OX1R antag-1 -5, OX1R antag-2 82*, CHO-K1 Ca antag -9, CHO-K1 Ca ag 2, M1 PAM parental 0, OX1R HTRF conf 41 and CHO-K1 HTRF cnt 10.
For O=C(Nc1ccccn1)c1ccc2ccccc2n1 the results were CHO parental Ca -18, OX1R antag-1 -3, OX1R antag-2 86*, CHO-K1 Ca antag -4, CHO-K1 Ca ag 0, M1 PAM parental 16, OX1R HTRF conf 68* and CHO-K1 HTRF cnt -5.
For COc1cccc(N=Nc2c(=O)[nH]n3c(=O)cc(C)[nH]c23)c1 the results were CHO parental Ca 4, OX1R antag-1 -2, OX1R antag-2 107*, CHO-K1 Ca antag 6, CHO-K1 Ca ag 0, M1 PAM parental -7, OX1R HTRF conf 41 and CHO-K1 HTRF cnt 48*.
Screening CC(=O)N1c2ccc(S(=O)(=O)N3CCCC3)cc2CC1C(=O)Nc1cc(C)cc(C)c1 (stereo not drawn) returned CHO parental Ca -9, OX1R antag-1 -10, OX1R antag-2 4, CHO-K1 Ca antag -2, CHO-K1 Ca ag 4 and M1 PAM parental 16.
Screening O=[N+]([O-])c1ccc2c(c1)C(O)n1ncnc1S2 (stereo not drawn) returned CHO parental Ca -1, OX1R antag-1 2, OX1R antag-2 108*, CHO-K1 Ca antag -19, CHO-K1 Ca ag 1, M1 PAM parental 22, OX1R HTRF conf 37 and CHO-K1 HTRF cnt 48*.
`CN(C)c1ccc2nc3ccc(=O)cc-3sc2c1` gave CHO-K1 Ca antag -9, CHO-K1 Ca ag 0 and M1 PAM parental 4.
For COc1cccc(C(=O)O/N=C2\CCS(=O)(=O)c3sccc32)c1 the results were CHO parental Ca -17, OX1R antag-1 -8, OX1R antag-2 7, CHO-K1 Ca antag -16, CHO-K1 Ca ag 0 and M1 PAM parental 9.
CC1CCCC(NC(=O)CSc2n[nH]c(=O)n2Cc2ccccc2)C1C (stereo not drawn) was read as CHO parental Ca -19, OX1R antag-1 -2, OX1R antag-2 14, CHO-K1 Ca antag 3, CHO-K1 Ca ag 1 and M1 PAM parental 2.
Screening CCOc1ccc(S(=O)(=O)Nc2ccc(C(=O)N3CCCC3)cc2)cc1 returned CHO parental Ca -10, OX1R antag-1 -21, OX1R antag-2 12, CHO-K1 Ca antag -4, CHO-K1 Ca ag 1 and M1 PAM parental -26.
COc1ccc(N=NC2=C(O)CC(C)(C)CC2=O)cc1 was read as CHO parental Ca -4, OX1R antag-1 -10, OX1R antag-2 102*, CHO-K1 Ca antag -6, CHO-K1 Ca ag 1, M1 PAM parental 21, OX1R HTRF conf 33 and CHO-K1 HTRF cnt 28*.
Screening CCN(CC(=O)Nc1ccccc1OC)C(=O)COc1ccc2ccccc2c1 returned CHO parental Ca -19, OX1R antag-1 14, OX1R antag-2 97*, CHO-K1 Ca antag 15, CHO-K1 Ca ag 3, M1 PAM parental -7, OX1R HTRF conf 66* and CHO-K1 HTRF cnt 4.
Screening CCn1c2ccccc2c2cc(NC(=O)COC(=O)c3cc(OC)c(OC)cc3OC)ccc21 returned CHO parental Ca -17, OX1R antag-1 19, OX1R antag-2 80*, CHO-K1 Ca antag -5, CHO-K1 Ca ag 0, M1 PAM parental 10, OX1R HTRF conf 89* and CHO-K1 HTRF cnt 12.
For Cc1cc(C)c(NC(=O)c2ccc3c(c2)CCN3S(C)(=O)=O)c(C)c1 the results were CHO parental Ca -3, OX1R antag-1 -16, OX1R antag-2 4, CHO-K1 Ca antag -19, CHO-K1 Ca ag 5 and M1 PAM parental 10.
Cc1ccc2nc(Nc3ccccc3)c(/C=N/O)c(=O)n2c1 was read as CHO parental Ca -22, OX1R antag-1 0, OX1R antag-2 98*, CHO-K1 Ca antag 26*, CHO-K1 Ca ag 1, M1 PAM parental -7, OX1R HTRF conf 62* and CHO-K1 HTRF cnt 10.
For CNC(=O)COc1ccc(S(=O)(=O)Nc2ccc(OC)cc2)cc1 the results were CHO parental Ca -10, OX1R antag-1 -5, OX1R antag-2 12, CHO-K1 Ca antag 9, CHO-K1 Ca ag 0 and M1 PAM parental -11.
